From ChEMBL document CHEMBL1128731, “Furanfurin and thiophenfurin: two novel tiazofurin analogues. Synthesis, structure, antitumor activity, and interactions with inosine monophosphate dehydrogenase” (J Med Chem, 1995)

Assays:
[1] = system: HL-60; test: (§1) Inhibitory concentration range against human HL-60 cell line; assay type: functional
In short: (§2)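 Antiproliferative assay scoring [125I]-5-iodo-2'-deoxyuridine incorporation into DNA after 72 h drug–cell contact. Run on normal human bone marrow from five donors and in three assays on HL-60. Ratio is antilog(mean log IC50 or IC90) on bone marrow over the same on HL-60. Range limits are antilog(mean log IC50 ± 2SD).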

[2] = system: HL-60; test: Inhibitory concentration against HL-60 human promyelocytic leukemia; assay type: functional, cell-based
In short: (§3)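 Cells in log phase plated with a range of drug concentrations (B16 5×10^3 cells/well; P388, L1210, LLC 10^4 cells/well; HL-60, K562, LoVo 2.5×10^5 cells/well). Growth read by modified MTT after 72 h drug contact at 37 °C. IC50 taken as the concentration reducing optical absorption by 50%, from Chou regression analysis. Maximum concentration tested 200 μM.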

[3] = system: HL-60; test: as §1; assay type: functional, cell-based; in short: as §2
[4] = species: Homo sapiens; test: (§4) Inhibitory concentration range against human bone marrow; assay type: functional, organism-based; in short: as §2
[5] = species: Homo sapiens; test: as §4; assay type: functional; in short: as §2
[6] = system: K562; test: Compound was tested for its effect on UDP ribonucleotide levels of K562 cell at 50 uM concentration; assay type: functional, Homo sapiens
In short: (§5)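 K562 cells (1×10^7) were treated with saline or agent for 2 h at 37 °C, harvested by centrifugation and washed with cold saline. They were extracted with cold 10% trichloroacetic acid, neutralized with 0.5 M tri-n-octylamine in freon, and analyzed by HPLC. Levels are in nmol/g and expressed as % of saline control. Significance was set at p < 0.05.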

[7] = system: K562; test: Compound was tested for its effect on UMP ribonucleotide levels of K562 cell at 100 uM concentration; assay type: functional, Homo sapiens; in short: as §5
[8] = system: K562; test: Compound was tested for its effect on UMP ribonucleotide levels of K562 cell at 50 uM concentration; assay type: functional, Homo sapiens; in short: as §5
[9] = system: K562; test: Compound was tested for its effect on UTP ribonucleotide levels of K562 cell at 100 uM concentration; assay type: functional, Homo sapiens; in short: as §5
[10] = system: K562; test: Compound was tested for its effect on UTP ribonucleotide levels of K562 cell at 50 uM concentration; assay type: functional, Homo sapiens; in short: as §5
[11] = system: K562; test: compound was tested for its effect on IMPDH activity against K562 cells at 50 uM concentration; assay type: functional, Homo sapiens
In short: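 K562 cells (1×10^6/mL, log phase) exposed 2 h at 37 °C to 10, 50 or 100 μM drug, or to saline. Cells washed and lysed in Tris-HCl pH 7.4/NaCl/MgCl2/NP-40/aprotinin, and the 13000g supernatant used as enzyme. Enzyme incubated 30 min at 37 °C with 286 μM [2,8-3H]IMP and 1 mM NAD. Tritium release counted; activity in nmol XMP/h/mg protein, as % of saline control.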

[12] = system: K562; test: Compound was tested for its effect on GDP ribonucleotide levels of K562 cell at 50u; assay type: functional, Homo sapiens; in short: as §5
[13] = system: K562; test: Compound was tested for its effect on GMP ribonucleotide levels of K562 cell at 100 uM concentration; assay type: functional, Homo sapiens; in short: as §5
[14] = system: K562; test: Compound was tested for its effect on GMP ribonucleotide levels of K562 cell at 50 uM concentration; assay type: functional, Homo sapiens; in short: as §5
[15] = system: K562; test: Compound was tested for its effect on GTP ribonucleotide levels of K562 cell at 100 uM concentration; assay type: functional, Homo sapiens; in short: as §5
[16] = system: K562; test: Compound was tested for its effect on GTP ribonucleotide levels of K562 cell at 50 uM concentration; assay type: functional, Homo sapiens; in short: as §5
[17] = system: K562; test: Formation of NAD analogue by compound at 100 uM concentration against human myelogenous leukemia K562; assay type: functional
In short: (§6)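 K562 cells (1×10^7/10 mL) were labeled with 185 nM [2,8-3H]adenosine for 1 h at 37 °C, then given saline or analogue for 2 h. Cells were pelleted, washed with PBS and extracted in cold 10% trichloroacetic acid. Extracts were neutralized with 0.5 M tri-n-octylamine in freon and run on SAX HPLC with ammonium phosphate buffer. Results are pmol NAD analogue per 10^9 cells.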

[18] = system: K562; test: Formation of NAD analogue by compound at 50 uM concentration against human myelogenous leukemia K562; assay type: functional; in short: as §6
[19] = system: K562; test: Compound was tested for its effect on IMP ribonucleotide levels of K562 cell at 50 uM concentration; assay type: functional, Homo sapiens; in short: as §5
[20] = system: K562; test: Compound was tested for its effect on NAD ribonucleotide levels of K562 cell at 100 uM concentration; assay type: functional, Homo sapiens; in short: as §5
[21] = system: K562; test: Compound was tested for its effect on NAD ribonucleotide levels of K562 cell at 50 uM concentration; assay type: functional, Homo sapiens; in short: as §5
[22] = system: K562; test: Compound was tested for its effect on UDP ribonucleotide levels of K562 cell at 100 uM concentration; assay type: functional, Homo sapiens; in short: as §5
[23] = system: K562; test: Inhibitory concentration against K562 human myelogenous leukemia cell line; assay type: functional, cell-based; in short: as §3
[24] = system: Lewis lung carcinoma cell line; test: Inhibitory concentration against LLC Lewis lung carcinoma; assay type: functional, cell-based; settings: Mus musculus; in short: as §3
[25] = system: L1210; test: Inhibitory concentration against L1210 murine lymphocytic leukemia; assay type: functional, cell-based; settings: Mus musculus; in short: as §3
[26] = system: K562; test: Compound was tested for its effect on ADP ribonucleotide levels of K562 cell at 100 uM concentration; assay type: functional, Homo sapiens; in short: as §5
[27] = system: K562; test: Compound was tested for its effect on ADP ribonucleotide levels of K562 cell at 50 uM concentration; assay type: functional, Homo sapiens; in short: as §5
[28] = system: K562; test: Compound was tested for its effect on AMP ribonucleotide levels of K562 cell at 100 uM concentration; assay type: functional, Homo sapiens; in short: as §5
[29] = system: K562; test: Compound was tested for its effect on AMP ribonucleotide levels of K562 cell at 50 uM concentration; assay type: functional, Homo sapiens; in short: as §5
[30] = system: K562; test: Compound was tested for its effect on ATP ribonucleotide levels of K562 cell at 100 uM concentration; assay type: functional, Homo sapiens; in short: as §5
[31] = system: K562; test: Compound was tested for its effect on ATP ribonucleotide levels of K562 cell at 50 uM concentration; assay type: functional, Homo sapiens; in short: as §5
[32] = system: K562; test: Compound was tested for its effect on CDP ribonucleotide levels of K562 cell at 100 uM concentration; assay type: functional, Homo sapiens; in short: as §5
[33] = system: K562; test: Compound was tested for its effect on CDP ribonucleotide levels of K562 cell at 50 uM concentration; assay type: functional, Homo sapiens; in short: as §5
[34] = system: K562; test: Compound was tested for its effect on CTP ribonucleotide levels of K562 cell at 100 uM concentration; assay type: functional, Homo sapiens; in short: as §5
[35] = system: K562; test: Compound was tested for its effect on CTP ribonucleotide levels of K562 cell at 50 uM concentration; assay type: functional, Homo sapiens; in short: as §5
[36] = system: K562; test: Compound was tested for its effect on GDP ribonucleotide levels of K562 cell at 100 uM concentration; assay type: functional, Homo sapiens; in short: as §5
[37] = system: LoVo; test: Inhibitory concentration against LoVo human colon adenocarcinoma cell lines; assay type: functional, cell-based; in short: as §3
[38] = system: P388; test: Inhibitory concentration against P388 murine lymphocytic leukemia cell lines; assay type: functional, cell-based; settings: Mus musculus; in short: as §3
[39] = system: Mus musculus; test: Compound was tested for ratio of survival time of treated to control mice x100 at 25 mg/kg dose; assay type: functional
In short: (§7)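 Female BD2F1 mice (8 weeks old, 20–22 g), eight per group, injected ip with 10^5 L1210 leukemia cells on day 0. Starting 24 h later, drug dissolved in 0.9% NaCl given ip once daily for 9 consecutive days. % T/C = survival time of treated/control mice × 100. Body weight change tracked from start to end of treatment.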

[40] = system: Mus musculus; test: Compound was tested for ratio of survival time of treated to control mice x100 at 400 mg/kg dose; assay type: functional; in short: as §7
[41] = system: Mus musculus; test: Average weight change of mice from onset to termination of drug treatment at 25 mg/kg dose; assay type: functional
In short: (§8)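 Female BD2F1 mice (8 weeks, 20–22 g), eight per group, injected ip with 10^5 L1210 cells on day 0. From 24 h later, drug in 0.9% NaCl was given ip once daily for 9 days. Body weight change was averaged from onset to termination of treatment. Early deaths from toxicity were recorded.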

[42] = system: Mus musculus; test: Average weight change of mice from onset to termination of drug treatment at 400 mg/kg dose; assay type: functional; in short: as §8
[43] = Ratio of IC50 against HL-60; assay type: functional; in short: as §2
[44] = IC50 ratio against bone marrow samples to HL-60; assay type: functional; in short: as §2
[45] = IC90 ratio against bone marrow samples to HL-60; assay type: functional; in short: as §2
[46] = system: K562; test: Compound was tested for its effect on IMP ribonucleotide levels of K562 cell at 100 uM concentration; assay type: functional, Homo sapiens; in short: as §5
[47] = system: K562; test: Compound was tested for its effect on IMPDH activity against K562 cells at 50 uM concentration; assay type: functional, Homo sapiens
In short: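 Log-phase K562 cells (1×10^6/mL) were exposed to saline or agent for 2 h at 37 °C, washed and lysed (Tris-HCl pH 7.4, NaCl, MgCl2, 0.5% NP-40, aprotinin). The cleared supernatant was incubated 30 min at 37 °C with 286 μM [2,8-3H]IMP and 1 mM NAD. Tritium release was counted by scintillation. Activity is nmol XMP/h/mg protein, also given as % of control.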

[48] = system: B16; test: Inhibitory concentration against B16 melanoma cell lines; Inactive until a maximum tested concentration of 200 uM; assay type: functional, cell-based, Mus musculus; in short: as §3
[49] = system: HL-60; test: Inhibitory concentration against HL-60 human promyelocytic leukemia cell lines; inactive until a maximum tested concentration of 200 uM; assay type: functional, cell-based; in short: as §3
[50] = system: K562; test: Inhibitory concentration determined against K562 human myelogenous leukemia cell lines; inactive until a maximum tested concentration of 200 uM; assay type: functional, cell-based; in short: as §3
[51] = system: Lewis lung carcinoma cell line; test: Inhibitory concentration against LLC Lewis lung carcinoma cell lines; Inactive until a maximum tested concentration of 200 uM; assay type: functional, cell-based, Mus musculus; in short: as §3
[52] = system: L1210; test: Inhibitory concentration against L1210 murine lymphocytic leukemia cell lines; inactive until a maximum tested concentration of 200 uM; assay type: functional, cell-based, Mus musculus; in short: as §3
[53] = system: LoVo; test: Inhibitory concentration against LoVo human colon adenocarcinoma cell lines; Inactive until a maximum tested concentration of 200 uM; assay type: functional, cell-based; in short: as §3
[54] = system: P388; test: Inhibitory concentration against P388 murine lymphocytic leukemia cell lines; Inactive until a maximum tested concentration of 200 uM; assay type: functional, cell-based, Mus musculus; in short: as §3

## NC(=O)c1csc([C@@H]2O[C@H](CO)[C@@H](O)[C@H]2O)n1 [TIAZOFURIN]
[1]
  IC90: 7.6 µM
[2]
  IC50: 8.7 µM
[3]
  IC50: 2.5 µM
[4]
  IC50: 10.4 µM
[5]
  IC90: >128 µM
[6]
  Control: 120%
[7]
  Control: 96%
[8]
  Control: 113%
[9]
  Control: 90%
[10]
  Control: 115%
[11]
  Control: 37%
[12]
  Control: 82%
[13]
  Control: 55%
[14]
  Control: 62%
[15]
  Control: 54%
[16]
  Control: 64%
[17]
  Formation: 310 pmol/10^9 cells
[18]
  Formation: 186 pmol/10^9 cells
[19]
  Control: 544%
[20]
  Control: 84%
[21]
  Control: 98%
[22]
  Control: 116%
[23]
  IC50: 4.5 µM
[24]
  IC50: 1.5 µM
[25]
  IC50: 7.4 µM
[26]
  Control: 99%
[27]
  Control: 103%
[28]
  Control: 103%
[29]
  Control: 100%
[30]
  Control: 91%
[31]
  Control: 101%
[32]
  Control: 85%
[33]
  Control: 104%
[34]
  Control: 32%
[35]
  Control: 92%
[36]
  Control: 63%
[37]
  IC50: > 128 µM
[38]
  IC50: 2.2 µM
[39]
  T/C: 177%
[40]
  T/C: 260%
[41]
  Change: -4.3%
[42]
  Change: -13.1%
[43]
  Ratio: 1.9
[44]
  Ratio: 7.3
[45]
  Ratio: >6
[46]
  Control: 578%
[47]
  Activity: 1.82

## NC(=O)c1coc([C@@H]2O[C@H](CO)[C@@H](O)[C@H]2O)c1
[48]
  IC50: Not Active
[49]
  IC50: Not Active
[17]
  Formation: 124 pmol/10^9 cells
[18]
  Formation: 49.4 pmol/10^9 cells
[50]
  IC50: Not Active
[51]
  IC50: Not Active
[52]
  IC50: Not Active
[53]
  IC50: Not Active
[54]
  IC50: Not Active
